# Source: ChEMBL document CHEMBL3228039, “Synthesis and evaluation of the antiovulatory activity of a variety of melatonin analogues” (J Med Chem, 1979)
# Active and inactive are the calls of the source. The calls are words filed in the database; no cut-off is given here.
# Experiments:
# Rattus norvegicus [1] = assay: Antiovulatory activity in Sprague-Dawley rat assessed as blockage of luteinizing hormone surge by measuring reduction in ovulation at 8 mg/kg, po by microscopic analysis; format: functional, organism-based; design: dose 8 mg/kg
# Outline: (§1)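 Female rats (270-300 g) with at least two consecutive 4-day estrus cycles, tracked by daily vaginal smears, were used on the day of proestrus. A single dose was given at 1200 h, either iv in 50% Me2SO or orally in PEG 400. Controls received vehicle only. Rats were killed on the day of estrus, and oviducts were examined microscopically for ova. Absence of ova was scored as ovulation blocked.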
# Rattus norvegicus [2] = assay: Antiovulatory activity in Sprague-Dawley rat assessed as blockage of luteinizing hormone surge by measuring reduction in ovulation at 8 mg/kg, iv by microscopic analysis; format: functional, organism-based; design: dose 8 mg/kg; outline: as §1
# [3] = Half life in rat plasma after 30 mins; format: ADME, cell-free
# [4] = Half life in rat plasma after 2 hrs; format: ADME, cell-free
# [5] = Half life in serum (unknown origin) after first 2 hrs post iv dose; format: ADME, organism-based
# Rattus norvegicus [6] = assay: Antiovulatory activity in Sprague-Dawley rat assessed as blockage of luteinizing hormone surge by measuring reduction in ovulation at 4 mg/kg, iv by microscopic analysis; format: functional, organism-based; design: dose 4 mg/kg; outline: as §1
# Rattus norvegicus [7] = assay: Antiovulatory activity in Sprague-Dawley rat assessed as blockage of luteinizing hormone surge by measuring reduction in ovulation at 5 mg/kg, po by microscopic analysis; format: functional, organism-based; design: dose 5 mg/kg; outline: as §1
# Xenopus laevis = species on record: Xenopus laevis; assay: Melatonin-like activity in tadpole by blanching test; format: functional, organism-based
# Rattus norvegicus [8] = assay: Antiovulatory activity in Sprague-Dawley rat assessed as blockage of luteinizing hormone surge by measuring reduction in ovulation at 4 mg/kg, po by microscopic analysis; format: functional, organism-based; design: dose 4 mg/kg; outline: as §1
smiles,measurement,setting,value
COc1ccc2c(c1)c(CCNC(C)=O)cn2C,Activity,Rattus norvegicus [1],Active
CC(=O)NCCc1c[nH]c2ccc(OC(C)=O)cc12,Activity,Rattus norvegicus [1],Active
same,Activity,Rattus norvegicus [2],Active
COc1ccc2[nH]cc(CCNC(C)=O)c2c1 [MELATONIN],half-life,[3],15 min
same,half-life,[4],12 min
same,half-life,[5],> 12 min
COc1ccc2[nH]cc(CCNC(C)=O)c2c1Cl,Activity,Rattus norvegicus [1],Active
CC(=O)NCCc1c[nH]c2ccc(OC3CCCC3)cc12,Activity,Rattus norvegicus [1],Active
COc1cc2c(CCNC(=O)C34CC5CC(CC(C5)C3)C4)c[nH]c2cc1Cl,Activity,Rattus norvegicus [1],Active
COc1cc2c(CCNC(C)=O)c[nH]c2cc1Cl,Activity,Rattus norvegicus [6],inactive
same,Activity,Rattus norvegicus [7],inactive
same,Activity,Xenopus laevis,Active
same,half-life,[5],27 min
CCOc1ccc2[nH]cc(CCNC(C)=O)c2c1,Activity,Rattus norvegicus [1],Active
CCC(=O)NCCc1c[nH]c2cc(Cl)c(OC)cc12,Activity,Rattus norvegicus [8],inactive
COc1cc2c(CCNC(C)=O)c[nH]c2cc1C,Activity,Rattus norvegicus [1],Active
CC(=O)NCCc1c[nH]c2ccc(O)cc12,Activity,Rattus norvegicus [1],Active
same,Activity,Rattus norvegicus [2],Active
